In ChEMBL document CHEMBL1128543, “Computer-aided design and synthesis of 5-substituted tryptamines and their pharmacology at the 5-HT1D receptor: discovery of compounds with potential anti-migraine properties” (J Med Chem, 1995):

Columns and labels:
Settings in all cases: Oryctolagus cuniculus
[1] = biological target: 5-hydroxytryptamine receptor 1D (Homo sapiens) (UniProt P28221); assay: The compound was tested for binding affinity against 5-HT1D receptor
Outline: (§1)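 Rabbit saphenous vein rings (male New Zealand White; 4–5 mm) mounted on tungsten wires in Krebs–Henseleit buffer, pH 7.4, 37 °C, gassed with 95% O2/5% CO2, at 2 g passive force. Pretreated for 30 min with pargyline (500 μM) and phenoxybenzamine (0.3 μM), then washed. Cumulative 5-HT curve, then after 60 min a test agonist curve. Potency is p[A50]; α is test maximum/5-HT maximum; n ≥ 3.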

[2] = biological target: 5-hydroxytryptamine receptor 1D (Homo sapiens) (UniProt P28221); assay: The compound was tested for intrinsic activity against 5-HT1D receptor; outline: as §1
[3] = biological target: 5-hydroxytryptamine receptor 2A (Homo sapiens) (UniProt P28223)
Sequence of 5-hydroxytryptamine receptor 2A (Homo sapiens) (P28223 whole entry): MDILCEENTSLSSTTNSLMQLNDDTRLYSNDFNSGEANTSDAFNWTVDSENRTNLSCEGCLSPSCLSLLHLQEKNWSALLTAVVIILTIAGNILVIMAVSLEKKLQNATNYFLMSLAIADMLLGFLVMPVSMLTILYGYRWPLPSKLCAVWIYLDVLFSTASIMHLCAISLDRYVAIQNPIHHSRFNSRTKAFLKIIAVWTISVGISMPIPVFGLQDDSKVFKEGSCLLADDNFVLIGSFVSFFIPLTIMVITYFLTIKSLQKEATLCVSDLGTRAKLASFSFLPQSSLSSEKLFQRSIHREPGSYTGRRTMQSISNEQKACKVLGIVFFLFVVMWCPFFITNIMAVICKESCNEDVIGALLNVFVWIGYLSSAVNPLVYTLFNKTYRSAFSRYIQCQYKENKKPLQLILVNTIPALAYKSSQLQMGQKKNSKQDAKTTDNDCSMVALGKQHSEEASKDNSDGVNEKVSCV

Sequence of 5-hydroxytryptamine receptor 1D (Homo sapiens) (P28221 whole entry): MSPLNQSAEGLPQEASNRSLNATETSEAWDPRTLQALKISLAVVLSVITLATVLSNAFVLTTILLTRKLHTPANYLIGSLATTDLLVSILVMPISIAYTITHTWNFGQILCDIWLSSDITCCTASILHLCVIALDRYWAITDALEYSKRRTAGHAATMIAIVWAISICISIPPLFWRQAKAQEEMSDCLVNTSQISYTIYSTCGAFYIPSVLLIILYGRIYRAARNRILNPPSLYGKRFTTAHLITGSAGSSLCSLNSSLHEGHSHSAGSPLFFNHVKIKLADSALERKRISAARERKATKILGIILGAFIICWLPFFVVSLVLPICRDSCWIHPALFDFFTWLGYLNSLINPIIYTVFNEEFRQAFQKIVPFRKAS

| Structure (SMILES) | p[A50] [1] | Intrinsic activity [2] | p[A50] [3] |
| --- | --- | --- | --- |
| CN(C)CCc1c[nH]c2ccc(CCC3NC(=O)N(Cc4ccccc4)C3=O)cc12 (stereo not drawn) | 6.3 | 0.2 | 5.9 |
| NCCc1c[nH]c2ccc(CC3NC(=O)N(Cc4cccc(C(=O)Nc5ccccc5)c4)C3=O)cc12 (stereo not drawn) | 6.6 | 0.53 | 3.9 |
| CN(C)CCc1c[nH]c2ccc(CCN3C(=O)N[C@@H](Cc4ccc(NS(C)(=O)=O)cc4)C3=O)cc12 | 7.4 | 0.6 | < 4.5 |
| O=C(CCCN1CCC2(CC1)C(=O)NCN2c1ccccc1)c1ccc(F)cc1 | 5.8 | – | 9.7 |
| NCCc1c[nH]c2ccc(CC3NC(=O)N(Cc4ccccc4)C3=O)cc12 (stereo not drawn) | 6.1 | 0.72 | 4 |
| CN1C(=O)NC(Cc2ccc3[nH]cc(CCN)c3c2)C1=O (stereo not drawn) | 4.8 | – | 4 |
| CN(C)CCc1c[nH]c2ccc(CCN3C(=O)NC(Cc4ccc(NS(C)(=O)=O)cc4)C3=O)cc12 (stereo not drawn) | 7.4 | 0.6 | < 4.5 |
| CN(C)CCc1c[nH]c2ccc(C[C@H]3CNC(=O)N3C)cc12 | 7 | 1 | < 4.5 |
| Cc1ccc2[nH]cc(CCN)c2c1 | 6.1 | 1 | 6.2 |
| CN(C)CCc1c[nH]c2ccc(CC3NC(=O)N(Cc4cccc(NC(=O)c5ccccc5)c4)C3=O)cc12 (stereo not drawn) | 6.3 | 0.55 | 5 |
| COc1ccc2[nH]cc(C3=CCNCC3)c2c1 | 7.1 | 0.89 | – |
| NCCc1c[nH]c2ccc(C(N)=O)cc12 | 8.1 | 0.84 | 5.9 |
| NCCc1c[nH]c2ccccc12 | 6.9 | 0.86 | 6.1 |
| CC(=O)Nc1cccc(CC2NC(=O)N(CCc3ccc4[nH]cc(CCN(C)C)c4c3)C2=O)c1 (stereo not drawn) | 7.2 | 0.6 | < 4.5 |
| CC(=O)Nc1ccc(CN2C(=O)NC(Cc3ccc4[nH]cc(CCN)c4c3)C2=O)cc1 (stereo not drawn) | 5.8 | 0.81 | – |
| COC(=O)c1ccc(CC2NC(=O)N(CCc3ccc4[nH]cc(CCN)c4c3)C2=O)cc1 (stereo not drawn) | 7.3 | 0.7 | < 4.5 |
| CN(C)CCc1c[nH]c2ccc(CC3NC(=O)N(Cc4ccc(Oc5ccccc5)cc4)C3=O)cc12 (stereo not drawn) | 7.4 | 0.79 | 4.7 |
| CS(=O)(=O)Nc1ccc(C[C@H]2NC(=O)N(CCc3ccc4[nH]cc(CCN)c4c3)C2=O)cc1 | 7.1 | 0.7 | 5.3 |
| CN(C)CCc1c[nH]c2ccc(CCN3C(=O)CNC3=O)cc12 | 6.1 | 0.5 | < 4.5 |
| O=C1CC2(CCCC2)CS(=O)(=O)N1CCCCN1CCN(c2ncccn2)CC1 | 4.9 | – | 5.1 |
| O=C1NCN(c2ccccc2)C12CCN(CC1COc3ccccc3O1)CC2 (stereo not drawn) | 5.1 | – | 6.2 |
| CNCCc1c[nH]c2ccc(CCN3C(=O)CNC3=O)cc12 | 6.7 | 0.7 | < 4.5 |
| NCCc1c[nH]c2ccc(CC3NC(=O)N(Cc4ccc(C(=O)Nc5ccccc5)cc4)C3=O)cc12 (stereo not drawn) | 5.9 | 0.7 | 4.5 |
| CN1C(=O)NC[C@@H]1Cc1ccc2[nH]cc(CCN)c2c1 | 6.9 | 0.88 | 5 |

| Structure (SMILES) | p[A50] [1] | Intrinsic activity [2] | p[A50] [3] |
| --- | --- | --- | --- |
| NCCc1c[nH]c2ccc(CC3NC(=O)N(CCCc4ccccc4)C3=O)cc12 (stereo not drawn) | 6.6 | 0.93 | < 4.5 |
| CN1C(=O)N(Cc2ccccc2)CC1Cc1ccc2[nH]cc(CCN)c2c1 (stereo not drawn) | 7.5 | – | 5 |
| CC(=O)Nc1cccc(CC2NC(=O)N(CCc3ccc4[nH]cc(CCN)c4c3)C2=O)c1 (stereo not drawn) | 7 | 0.7 | < 4.5 |
| Cn1c(Cc2ccc3[nH]cc(CCN)c3c2)cn(Cc2ccccc2)c1=O | 7.1 | 0.95 | 6.3 |
| CCC(CO)NC(=O)[C@H]1C=C2c3cccc4c3c(cn4C)CC2N(C)C1 (stereo partly drawn) | 6.7 | 0.64 | – |
| NCCc1c[nH]c2ccc(CC3NC(=O)N(CCc4ccccc4)C3=O)cc12 (stereo not drawn) | 6.7 | 0.67 | 4.5 |
| CN(C)CCc1c[nH]c2ccc(O)cc12 | 7.3 | 0.92 | 6.8 |
| O=C1CC2(CCCC2)CC(=O)N1CCCCN1CCN(c2ncccn2)CC1 | 4.5 | – | – |
| CNCCc1c[nH]c2ccc(CCN3C(=O)NC(Cc4cccc(NC(C)=O)c4)C3=O)cc12 (stereo not drawn) | 6.9 | 0.6 | < 4.5 |
| O=C(c1ccc(F)cc1)C1CCN(CCn2c(=O)[nH]c3ccccc3c2=O)CC1 | 6 | – | 9.1 |
| CN(C)CCc1c[nH]c2ccc(CC3NC(=O)N(Cc4ccccc4)C3=O)cc12 (stereo not drawn) | 5.6 | – | < 4.5 |
| CCCNC(=O)c1cccc(CN2C(=O)NC(Cc3ccc4[nH]cc(CCN)c4c3)C2=O)c1 (stereo not drawn) | 6.8 | 0.99 | 4.5 |
| C[C@@H](CO)NC(=O)[C@@H]1C=C2c3cccc4[nH]cc(c34)C[C@H]2N(C)C1 | 9 | 0.9 | – |
| CNC(=O)c1cccc(CN2C(=O)NC(Cc3ccc4[nH]cc(CCN)c4c3)C2=O)c1 (stereo not drawn) | 5.8 | 0.71 | 4.3 |
| CN1C(=O)N(Cc2ccccc2)C(=O)C1Cc1ccc2[nH]cc(CCN)c2c1 (stereo not drawn) | 6 | 1 | < 4.5 |
| CS(=O)(=O)Nc1ccc(CC2NC(=O)N(CCc3ccc4[nH]cc(CCN)c4c3)C2=O)cc1 (stereo not drawn) | 7.4 | 0.8 | 5.2 |
| CN(C)CCc1c[nH]c2ccc(CC3NC(=O)N(CCc4ccccc4)C3=O)cc12 (stereo not drawn) | 6 | 0.39 | – |
| CNS(=O)(=O)Cc1ccc2[nH]cc(CCN(C)C)c2c1 | 6.6 | 0.83 | – |
| NCCc1c[nH]c2ccc(CCC3NC(=O)N(Cc4ccccc4)C3=O)cc12 (stereo not drawn) | 6.7 | 0.9 | < 4.5 |
| NCCc1c[nH]c2ccc(CC3NC(=O)N(Cc4cccc(NC(=O)c5ccccc5)c4)C3=O)cc12 (stereo not drawn) | 7.3 | 0.85 | 4.6 |
| CS(=O)(=O)Nc1cccc(CC2NC(=O)N(CCc3ccc4[nH]cc(CCN)c4c3)C2=O)c1 (stereo not drawn) | 7.2 | 0.8 | < 4.5 |
| NCCc1c[nH]c2ccc(CC3NC(=O)N(Cc4cccc(Oc5ccccc5)c4)C3=O)cc12 (stereo not drawn) | 7.4 | 0.79 | 4.7 |
| CN(C)CCc1c[nH]c2ccc(CCN3C(=O)NC(Cc4ccc([N+](=O)[O-])cc4)C3=O)cc12 (stereo not drawn) | 6.8 | 0.6 | < 4.5 |
| NCCc1c[nH]c2ccc(CC3NC(=O)N(Cc4ccc(-c5ccccc5)cc4)C3=O)cc12 (stereo not drawn) | 6.7 | 0.6 | – |
